Experimental data from ChEMBL document CHEMBL1141579, “Synthesis, cytostatic, and antiviral activity of novel 6-[2-(dialkylamino)ethyl]-, 6-(2-alkoxyethyl)-, 6-[2-(alkylsulfanyl)ethyl]-, and 6-[2-(dialkylamino)vinyl]purine nucleosides” (Bioorg Med Chem, 2008).
The source made the active and inactive calls. The rule behind the calls is not given here.

Columns and labels:
[1] = tested on: HL-60; test: Cytostatic activity against human HL60 cells ATCC CCL 240 assessed as growth reduction after 72 hrs; assay type: functional, cell-based; details: for IC50: HL-60, 72 h
Method in brief: (§1)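 Cells grown in RPMI 1640 with foetal calf serum in 24-well plates. Counted in a haematological analyzer 72 h after drug addition. Inhibition expressed as IC50.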

[2] = tested on: Hepatitis C virus; test: Antiviral activity against HCV 1b Con1 replicon in Huh7 cells; assay type: functional, organism-based, Hepatitis C virus subtype 1b; details: Huh-7
Method in brief: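 Con-1/lucneo replicon cells seeded at 8 × 10^3 per well in medium without Geneticin. Compounds serially diluted in DMSO and added 1:200 (0.5% DMSO final). Incubated 3 days at 37 C. Cells lysed and luciferase activity read by luminometer. EC50 by non-linear regression, N = 2.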

[3] = tested on: CCRF-CEM; test: Cytostatic activity against human CCRF-CEM cells ATCC CCL 119 assessed as growth reduction after 72 hrs; assay type: functional, cell-based; method in brief: as §1
[4] = Cytotoxicity against human Huh7 cells harboring con1 replicon after 3 days by MTT assay; assay type: cell-based, Huh-7
Method in brief: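 Con-1 replicon-bearing Huh-7 cells were seeded at 8 · 10^3 cells per well in medium without Geneticin. Compound was serially diluted in 100% DMSO and added 1:200, giving 0.5% DMSO final. Cells were incubated at 37 C for 3 days. Toxicity was read at the end, in duplicate (N = 2).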

[5] = tested on: L1210; test: Cytostatic activity against mouse L1210 cells ATCC CCL219 assessed as growth reduction after 72 hrs; assay type: functional, cell-based; details: for IC50: L1210, 72 h; method in brief: as §1
[6] = tested on: CCRF-CEM; test: Cytostatic activity against human CCRF-CEM cells ATCC CCL 119 assessed as cell viability by XTT test; assay type: functional, cell-based
Method in brief: (§2)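 Cell viability quantified by the XTT spectrophotometric assay. Inhibition expressed as IC50.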

[7] = tested on: HL-60; test: Cytostatic activity against human HL60 cells ATCC CCL 240 assessed as cell viability by XTT test; assay type: functional, cell-based; method in brief: as §2
[8] = tested on: HL-60; test: Cell cycle arrest in human HL60 cells assessed as accumulation in G2/M phase at 3.5 uM relative to control; assay type: functional
Method in brief: (§3)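 HL-60 cells treated at the stated concentration, then fixed in ethanol. Stained with propidium iodide in buffer containing RNase A and analysed by flow cytometry. Result given as the ratio of the treated to the control cell fraction in each phase (G1, S, G2/M).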

[9] = tested on: HL-60; test: Cell cycle arrest in human HL60 cells assessed as accumulation in S phase at 14 uM relative to control; assay type: functional; method in brief: as §3
[10] = tested on: HL-60; test: Cell cycle arrest in human HL60 cells assessed as accumulation in G1 phase at 3.5 uM relative to control; assay type: functional; method in brief: as §3
[11] = tested on: HL-60; test: Cell cycle arrest in human HL60 cells assessed as accumulation in G1 phase at 14 uM relative to control; assay type: functional; method in brief: as §3
[12] = tested on: HL-60; test: Cell cycle arrest in human HL60 cells assessed as accumulation in G2/M phase at 14 uM relative to control; assay type: functional; method in brief: as §3
[13] = tested on: HL-60; test: Cell cycle arrest in human HL60 cells assessed as accumulation in S phase at 3.5 uM relative to control; assay type: functional; method in brief: as §3
[14] = Cytotoxicity against human MT4 cells after 5 days; assay type: cell-based
Method in brief: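 MT-4 cells were seeded at 2 · 10^3 cells/well. Compounds were serially diluted in culture medium and cells were incubated for 5 days. Survival was measured by CellTiter Glo luminescence, in duplicate (N = 2).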

[15] = tested on: HL-60; test: Cell cycle arrest in human HL60 cells assessed as accumulation in G1 phase at 4.5 uM relative to control; assay type: functional; method in brief: as §3
[16] = tested on: HL-60; test: Cell cycle arrest in human HL60 cells assessed as accumulation in S phase at 4.5 uM relative to control; assay type: functional; method in brief: as §3
[17] = tested on: HL-60; test: Cell cycle arrest in human HL60 cells assessed as accumulation in G2/M phase at 4.5 uM relative to control; assay type: functional; method in brief: as §3
[18] = tested on: HL-60; test: Cell cycle arrest in human HL60 cells assessed as accumulation in G1 phase at 18 uM relative to control; assay type: functional; method in brief: as §3
[19] = tested on: HL-60; test: Cell cycle arrest in human HL60 cells assessed as accumulation in S phase at 18 uM relative to control; assay type: functional; method in brief: as §3
[20] = tested on: HL-60; test: Cell cycle arrest in human HL60 cells assessed as accumulation in G2/M phase at 18 uM relative to control; assay type: functional; method in brief: as §3

Row | Structure (SMILES) | Activity [1] | EC50 [2] [µM] | Activity [3] | CC50 at 72 h [4] [µM] | Activity [5] | IC50 [6] [µM] | IC50 [1] [µM] | IC50 [7] [µM] | IC50 [3] [µM] | IC50 [5] [µM] | other results
1 | OC[C@H]1O[C@@H](n2cnc3c(CCSCc4ccccc4)ncnc32)[C@H](O)[C@@H]1O | inactive | > 100 | inactive | > 100 | inactive |  |  |  |  |  | 
2 | OC[C@H]1O[C@@H](n2cnc3c(CCN4CCOCC4)ncnc32)[C@H](O)[C@@H]1O | inactive | 6 | inactive | 31 | inactive |  |  |  |  |  | 
3 | OC[C@H]1O[C@@H](n2cnc3c(CCN4CCCCC4)ncnc32)[C@H](O)[C@@H]1O | inactive | 37 | inactive | > 250 | inactive |  |  |  |  |  | 
4 | CCCCN(CCCC)CCc1ncnc2c1ncn2[C@@H]1O[C@H](CO)[C@@H](O)[C@H]1O |  | 5.6 |  | 37 |  | 4.59 | 5.3 | 13.8 | 6.4 | 4.4 | Activity [8]: 0.93; Activity [9]: 0.68; Activity [10]: 0.85; Activity [11]: 1.51; Activity [12]: 0.64; Activity [13]: 1.15
5 | CSCCc1ncnc2c1ncn2[C@@H]1O[C@H](CO)[C@@H](O)[C@H]1O | inactive | > 100 | inactive | > 100 | inactive |  |  |  |  |  | 
6 | CN(C)CCc1ncnc2c1ncn2[C@H]1C[C@H](O)[C@@H](CO)O1 | inactive | 116 | inactive | > 250 | inactive |  |  |  |  |  | 
7 | CCCCN(/C=C/c1ncnc2c1ncn2[C@@H]1O[C@H](CO)[C@@H](O)[C@H]1O)CCCC |  | 1 |  | 2 |  | 0.83 | 7.2 | 0.84 | 2.5 | 2 | 
8 | C[C@@]1(O)[C@H](O)[C@@H](CO)O[C@H]1n1cnc2c(N)ncnc21 |  | 0.23 |  | > 100 |  |  |  |  |  |  | 
9 | COC(=O)CSCCc1ncnc2c1ncn2[C@@H]1O[C@H](CO)[C@@H](O)[C@H]1O | inactive | 54 | inactive | > 100 | inactive |  |  |  |  |  | CC50 at 120 h [14]: > 100 µM
10 | OC[C@H]1O[C@@H](n2cnc3c(/C=C/N4CCOCC4)ncnc32)[C@H](O)[C@@H]1O |  | 5 |  | 23 |  | 0.41 | 4.5 | 0.31 | 2.4 | 2.3 | 
11 | OC[C@H]1O[C@@H](n2cnc3c(/C=C/N4CCCCC4)ncnc32)[C@H](O)[C@@H]1O |  | 1 |  | 26 |  | 0.32 | 2.3 | 0.44 | 2.1 | 1.55 | CC50 at 120 h [14]: 6 µM
12 | CCCCN(/C=C/c1ncnc2c1ncn2[C@H]1C[C@H](O)[C@@H](CO)O1)CCCC | inactive | 85 | inactive | > 100 | inactive |  |  |  |  |  | 
13 | OC[C@H]1O[C@@H](n2cnc3c(CCSc4nc5ccccc5s4)ncnc32)[C@H](O)[C@@H]1O | inactive | > 100 | inactive | > 100 | inactive |  |  |  |  |  | 
14 | CN(C)CCc1ncnc2c1ncn2[C@@H]1O[C@H](CO)[C@@H](O)[C@H]1O | inactive | 7 | inactive | 20 | inactive |  |  |  |  |  | 
15 | CCN(/C=C/c1ncnc2c1ncn2[C@@H]1O[C@H](CO)[C@@H](O)[C@H]1O)CC |  | 4 |  | 8 |  | 0.67 | 2.3 | 0.81 | 1 | 2.2 | 
16 | CN(/C=C/c1ncnc2c1ncn2[C@@H]1O[C@H](CO)[C@@H](O)[C@H]1O)Cc1ccccc1 |  | 0.34 |  | 1 |  | 0.78 | 3.6 | 0.57 | 2.3 | 2.1 | 
17 | COCCc1ncnc2c1ncn2[C@@H]1O[C@H](CO)[C@@H](O)[C@H]1O | inactive | 40 | inactive | > 100 | inactive |  |  |  |  |  | CC50 at 120 h [14]: 13 µM
18 | CN(C)/C=C/c1ncnc2c1ncn2[C@@H]1O[C@H](CO)[C@@H](O)[C@H]1O |  | 4 |  | 5 |  | 0.8 | 3.3 | 0.62 | 1.25 | 2.2 | 
19 | O=c1[nH]c(=O)n([C@H]2C[C@H](O)[C@@H](CO)O2)cc1F [FLOXURIDINE] |  |  |  |  |  |  | 0.012 |  | 0.017 | 0.012 | 
20 | OC[C@H]1O[C@@H](n2cnc3c(CC4SCCS4)ncnc32)[C@H](O)[C@@H]1O | inactive | > 100 | inactive | > 100 | inactive |  |  |  |  |  | 
21 | OC[C@H]1O[C@@H](n2cnc3c(/C=C/N4CCCCC4)ncnc32)C[C@@H]1O | inactive | 53 | inactive | > 100 | inactive |  |  |  |  |  | 
22 | CN(CCc1ncnc2c1ncn2[C@@H]1O[C@H](CO)[C@@H](O)[C@H]1O)Cc1ccccc1 |  | 11 |  | 132 |  | 5.83 | 11.2 | 17.7 | 5.7 | 7.9 | Activity [15]: 1.08; Activity [16]: 0.95; Activity [17]: 0.94
23 | CCN(CC)CCc1ncnc2c1ncn2[C@@H]1O[C@H](CO)[C@@H](O)[C@H]1O |  | 6.7 |  | 45 |  | 0.8 | 6.8 | 17.3 | 1.25 | 5.2 | Activity [15]: 0.99; Activity [18]: 1.38; Activity [19]: 0.78; Activity [16]: 1.08; Activity [17]: 0.8; Activity [20]: 0.65
24 | OC[C@H]1O[C@@H](n2cnc3c(CCN4CCOCC4)ncnc32)C[C@@H]1O | inactive | 25 | inactive | > 100 | inactive |  |  |  |  |  | CC50 at 120 h [14]: 13 µM
